Results on 49 compounds are retold here after ChEMBL document CHEMBL4808167, “Design, Synthesis, and Evaluation of Small Molecule Gαq/11 Protein Inhibitors for the Treatment of Uveal Melanoma” (J Med Chem, 2021).

Each structure is given as a SMILES string.

The target in assay [1] is GNAQ/GNA11 (Homo sapiens) (UniProt P50148+P29992). Kind of assay: Inhibition of Galphaq/11 (unknown origin) expressed in CHO cells coexpressing M1 receptor assessed as reduction in carbachol-induced IP1 accumulation at 10 uM preincubated for 1 hr followed by carbachol stimulation and measured after 1 hr by HTRF assay relative to control. The assay is classed as cell-based. The note with it: time 2.0 hrs.

A short description of assay [2]: Antiproliferative activity against human 92.1 cells assessed as inhibition of cell growth after 72 hrs by CCK8 assay. The assay is classed as functional, cell-based. The following applies: Homo sapiens, 921, 72 h. A digest of the protocol:
(§1)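 92.1 or MP41 cells in RPMI-1640 with 10% FBS were seeded at 3 × 10³ cells/well. Exposed to serial concentrations for 72 h at 37 °C, 5% CO₂. CCK-8 added for 1−4 h, absorbance read at 450 nm. IC₅₀ from concentration−response curve fit, mean ± SD.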
A general note: Tetrazolium assays rely on reduction of a dye to a coloured formazan, in cell work by metabolically active cells.

Assay [3] can be described thus: Antiproliferative activity against human MP41 cells assessed as inhibition of cell growth after 72 hrs by CCK8 assay. The assay is classed as functional, cell-based. The following applies: MP41, 72 h. Summed up: as §1

As to `CC[C@H](C)C(=O)N1CCn2cc(-c3ccccc3)nc2[C@H]1C(C)C`, the inhibition (commonly the drop in the measured response relative to a control, in per cent) in assay [1] was 11.8%. The half-inhibitory concentration (IC50) in assay [2] and in assay [3] was greater than 100 µM each time.
`CC(C)[C@@H]1c2nc(-c3ccccc3)cn2CCN1C(=O)[C@@H](N)CO`: in assay [1], the inhibition was determined as 9.5%. Moreover, the IC50 in assay [2] and in assay [3] was greater than 100 µM throughout.
In the case of `CC[C@H](C)C(=O)N1CCn2cc(-c3ccccc3)nc2[C@H]1CC(C)C`, in assay [1], the inhibition turned out to be 1.1%. The IC50 (in general, the midpoint of a concentration-inhibition curve) in assay [2] stood at 84.4 µM; in assay [3] it was 85.8 µM.
Turning to `N[C@@H](Cc1ccccc1)C(=O)N1CCn2cc(-c3ccccc3)nc2[C@@H]1CC1CCCCC1`, the inhibition in assay [1] is 21.2%. The results for the IC50 in assay [2] and in assay [3] were 30.1 µM and 25.5 µM, respectively.
With `N[C@@H](CS)C(=O)N1CCn2cc(-c3ccccc3)nc2[C@@H]1Cc1ccccc1`, the inhibition in assay [1] was 22.9%. For the same compound, the figures for the IC50 in assay [2] and in assay [3] were 45.2 µM and 19.8 µM, respectively.
Consider `CC(C)[C@H]1c2nc(-c3ccccc3)cn2CCN1C(=O)[C@@H](N)CCCCN`, for which the inhibition in assay [1] came out at 5.3%. In addition, the IC50 in assay [2] and in assay [3] was greater than 100 µM throughout.
`N[C@@H](CC(=O)O)C(=O)N1CCn2cc(-c3ccccc3)nc2[C@@H]1CC1CCCCC1`: the inhibition in assay [1] turned out to be 10.2%. Also, the half-maximal inhibitory concentration (IC50) in assay [2] and in assay [3] was greater than 100 µM throughout.
With `CC(C)[C@H]1c2nc(-c3ccccc3)cn2CCN1C(=O)[C@@H](N)CO`, the inhibition in assay [1] worked out at 2.8%. The IC50 in assay [2] and in assay [3] was greater than 100 µM each time.
With `CC[C@H](C)C(=O)N1CCn2cc(-c3ccccc3)nc2[C@@H]1C(C)C`, the inhibition in assay [1] came to 12.9%. Also, the IC50 in assay [2] and in assay [3] was greater than 100 µM each time.
Consider `C[C@@H](CS)C(=O)N1CCn2cc(-c3ccccc3)nc2[C@@H]1CC1CCCCC1`, for which the inhibition in assay [1] came to 25.6%. Moreover, the IC50 in assay [2] was 33.1 µM; in assay [3], greater than 100 µM.
The like results for `C[C@@H](O)[C@H](N)C(=O)N1CCn2cc(-c3ccccc3)nc2[C@@H]1CC1CCCCC1` were, in that order, 10.7%, greater than 100 µM and greater than 100 µM.
The like results for `N=C(N)NCCC[C@H](N)C(=O)N1CCn2cc(-c3ccccc3)nc2[C@@H]1CC1CCCCC1` were, in that order, 6.2%, greater than 100 µM and greater than 100 µM.
The matching figures for `CN[C@@H](CS)C(=O)N1CCn2cc(-c3ccccc3)nc2[C@@H]1C(C)C`: 11.5%, 45 µM and greater than 100 µM.
For `CC(C)C[C@H]1c2nc(-c3ccccc3)cn2CCN1C(=O)[C@@H](N)CS`, the inhibition in assay [1] is 25.3%. Besides, the IC50 in assay [2] was 35.2 µM; in assay [3] it was 91.9 µM.
Take `CN[C@@H](CS)C(=O)N1CCn2cc(-c3ccccc3)nc2[C@H]1C(C)C`: in assay [1], the inhibition is 30.5%. In addition, the IC50 in assay [2] and in assay [3] was greater than 100 µM throughout.
Consider `CC(C)C(=O)N1CCn2cc(-c3ccccc3)nc2[C@H]1C(C)C`, for which, in assay [1], the inhibition came out at 14.4%. Moreover, the IC50 in assay [2] and in assay [3] was greater than 100 µM each time.
Take `CC(C)C[C@@H]1c2nc(-c3ccccc3)cn2CCN1C(=O)[C@@H](N)CO`: the inhibition in assay [1] worked out at 4%. For the same compound, the IC50 in assay [2] and in assay [3] was greater than 100 µM each time.
With `CC(C)C(=O)N1CCn2cc(-c3ccccc3)nc2[C@@H]1CC1CCCCC1`, the inhibition in assay [1] is 44.2%. Besides, the results for the concentration for half-maximal inhibition (IC50) in assay [2] and in assay [3] were 42.3 µM and greater than 100 µM, respectively.
As for `CC[C@@H](C)[C@H](N)C(=O)N1CCn2cc(-c3ccccc3)nc2[C@H]1CC(C)C`, the inhibition in assay [1] was 6.5%. In addition, the IC50 in assay [2] and in assay [3] was greater than 100 µM in each case.
With `N[C@@H](Cc1c[nH]cn1)C(=O)N1CCn2cc(-c3ccccc3)nc2[C@@H]1CC1CCCCC1`, the inhibition in assay [1] was determined as 24.7%. Further, the IC50 is 91.9 µM in assay [2] and greater than 100 µM in assay [3].
The like results for `CN[C@@H](CS)C(=O)N1CCn2cc(-c3ccccc3)nc2[C@H]1CC(C)C` were, in that order, 13.2%, greater than 100 µM and 59.3 µM.
The matching figures for `NC(=O)CC[C@H](N)C(=O)N1CCn2cc(-c3ccccc3)nc2[C@@H]1CC1CCCCC1`: 18.5%, 87.2 µM and greater than 100 µM.
The matching figures for `CC[C@H](C)C(=O)N1CCn2cc(-c3ccccc3)nc2[C@@H]1CC1CCCCC1`: 47.1%, 27.4 µM and 79 µM.
As to `CC(C)C[C@@H]1c2nc(-c3ccccc3)cn2CCN1C(=O)[C@@H](N)Cc1ccc(O)cc1`, the inhibition in assay [1] was determined as 3.7%. Moreover, the IC50 in assay [2] and in assay [3] was greater than 100 µM each time.
For `CC(C)C(=O)N1CCn2cc(-c3ccccc3)nc2[C@@H]1C(C)C`, the inhibition in assay [1] was found to be 9.9%. For the same compound, the IC50 in assay [2] and in assay [3] was greater than 100 µM throughout.
`CC[C@@H](C)[C@H](N)C(=O)N1CCn2cc(-c3ccccc3)nc2[C@@H]1C(C)C`: in assay [1], the inhibition worked out at 1.8%. Besides, the IC50 in assay [2] and in assay [3] was greater than 100 µM in each case.
Consider `CN[C@@H](CS)C(=O)N1CCn2cc(-c3ccccc3)nc2[C@@H]1CC1CCCCC1`, for which, in assay [1], the inhibition turned out to be 30%. For the same compound, the IC50 worked out at 24 µM in assay [2] and 27.8 µM in assay [3].
Turning to `CC(C)C[C@@H]1c2nc(-c3ccccc3)cn2CCN1C(=O)[C@@H](N)CCCCN`, in assay [1], the inhibition worked out at 1.3%. For the same compound, the IC50 in assay [2] and in assay [3] was greater than 100 µM throughout.
Regarding `CC(C)[C@@H]1c2nc(-c3ccccc3)cn2CCN1C(=O)[C@@H](N)Cc1ccc(O)cc1`, the inhibition in assay [1] is 18%. The IC50 is greater than 100 µM in assay [2] and 97.6 µM in assay [3].
The like results for `CC[C@@H](C)[C@H](N)C(=O)N1CCn2cc(-c3ccccc3)nc2[C@H]1C(C)C` were, in that order, 0.96%, greater than 100 µM and 97.2 µM.
On to `CC(C)[C@H]1c2nc(-c3ccccc3)cn2CCN1C(=O)[C@@H](N)Cc1ccc(O)cc1`, for which the inhibition in assay [1] is 6.6%. Besides, the IC50 in assay [2] and in assay [3] was greater than 100 µM in each case.
With `O=C([C@@H]1CCCN1)N1CCn2cc(-c3ccccc3)nc2[C@@H]1CC1CCCCC1`, the inhibition in assay [1] came out at 14.2%. For the same compound, the IC50 is 27.4 µM in assay [2] and 63.4 µM in assay [3].
For `CC(C)[C@H]1c2nc(-c3ccccc3)cn2CCN1C(=O)[C@@H](N)CS`, the inhibition in assay [1] came out at 33.9%. Further, the results for the IC50 in assay [2] and in assay [3] were 65.7 µM and greater than 100 µM, respectively.
The matching figures for `CC(C)C[C@@H]1c2nc(-c3ccccc3)cn2CCN1C(=O)C(C)C`: 2.6%, greater than 100 µM and greater than 100 µM.
As to `CN(C)[C@@H](CS)C(=O)N1CCn2cc(-c3ccccc3)nc2[C@@H]1CC1CCCCC1`, in assay [1], the inhibition amounted to 11.9%. The IC50 in assay [2] and in assay [3] was greater than 100 µM in each case.
Turning to `CCN(CC)[C@@H](CS)C(=O)N1CCn2cc(-c3ccccc3)nc2[C@@H]1CC1CCCCC1`, the inhibition in assay [1] turned out to be 24.2%. Besides, the IC50 in assay [2] and in assay [3] was greater than 100 µM each time.
On to `NCCCC[C@H](N)C(=O)N1CCn2cc(-c3ccccc3)nc2[C@@H]1CC1CCCCC1`, for which the inhibition in assay [1] was 36.8%. In addition, the IC50 in assay [2] and in assay [3] was greater than 100 µM in each case.
In the case of `N[C@@H](CCC(=O)O)C(=O)N1CCn2cc(-c3ccccc3)nc2[C@@H]1CC1CCCCC1`, the inhibition in assay [1] turned out to be 16.2%. Also, the IC50 in assay [2] and in assay [3] was greater than 100 µM throughout.
Regarding `CC(C)C[C@@H]1c2nc(-c3ccccc3)cn2CCN1C(=O)[C@@H](N)CS`, the inhibition in assay [1] turned out to be 50.4%. In addition, the concentration for half-maximal inhibition (IC50) in assay [2] stood at 64.1 µM; in assay [3], 47.7 µM.
The matching figures for `N[C@@H](CS)C(=O)N1CCn2cc(-c3ccccc3)nc2[C@H]1Cc1ccccc1`: 19.5%, 25.8 µM and 20 µM.
The matching figures for `NCC(=O)N1CCn2cc(-c3ccccc3)nc2[C@@H]1CC1CCCCC1`: 21.9%, 19.3 µM and greater than 100 µM.
On to `C[C@H](N)C(=O)N1CCn2cc(-c3ccccc3)nc2[C@@H]1CC1CCCCC1`, for which the inhibition in assay [1] is 17.1%. The values for the IC50 in assay [2] and in assay [3] were 35.5 µM and 95.9 µM, respectively.
On to `CSCC[C@H](N)C(=O)N1CCn2cc(-c3ccccc3)nc2[C@@H]1CC1CCCCC1`, for which, in assay [1], the inhibition amounted to 12.4%. The 50% inhibitory concentration (IC50) was 42 µM in assay [2] and greater than 100 µM in assay [3].
With `N[C@@H](CO)C(=O)N1CCn2cc(-c3ccccc3)nc2[C@@H]1CC1CCCCC1`, in assay [1], the inhibition is 29.3%. In addition, the IC50 in assay [2] is 78.4 µM; in assay [3], greater than 100 µM.
The matching figures for `C[C@@H]1c2nc(-c3ccccc3)cn2CCN1C(=O)[C@@H](N)CS`: 6%, greater than 100 µM and greater than 100 µM.
With `CC(C)[C@H](N)C(=O)N1CCn2cc(-c3ccccc3)nc2[C@@H]1CC1CCCCC1`, the inhibition in assay [1] turned out to be 21.7%. Further, the IC50 turned out to be 40.3 µM in assay [2] and 83 µM in assay [3].
The like results for `CC(C)[C@@H]1c2nc(-c3ccccc3)cn2CCN1C(=O)[C@@H](N)CS` were, in that order, 48.4%, 62.7 µM and greater than 100 µM.
The like results for `N[C@@H](Cc1c[nH]c2ccccc12)C(=O)N1CCn2cc(-c3ccccc3)nc2[C@@H]1CC1CCCCC1` were, in that order, 7.4%, 20.6 µM and 15.6 µM.
The matching figures for `CC(C)C[C@H](N)C(=O)N1CCn2cc(-c3ccccc3)nc2[C@@H]1CC1CCCCC1`: 15.9%, 55.4 µM and 33.5 µM.
